Assay outcomes deposited in PubChem BioAssay by several laboratories.
The list is not random: actives were taken first. Their share in the collection is about 2.5%.
ABHD5 PLIN5 PPI – inhibitors of human ABHD5-perilipin-5 interaction | Q00G26+Q8WTS1 | Split G. princeps luciferase complementation, luminescence, 4 h | inhibition, % at 4 µM | 360,000 tested, 0.78% active;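 active means inhibition above the mean inhibition across every tested compound plus 3 SD, cut at about 22% in these data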;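 further: 0% = DMSO only wells and the 100% control is not disclosed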
SENP1 inh – blocks the human SENP1 SUMO protease catalytic domain | Q9P0U3 | AID 624204 | inhibition, % at 10 µM | 360,000 tested, 0.21% active | recombinant SENP1 catalytic domain, CyPet-SUMO1-YPet FRET cleavage;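 active means inhibition at least 30% at 10 µM, raw YFP signal under a set limit, fluorescence ratio 0.5 to 1.5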;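 further: 0% = enzyme with DMSO and 100% = no enzyme wells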
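material = recombinant human SENP1 catalytic domain, His6-tagged | quantity = 20 pM enzyme | reagent = 25 nM SUMO1 FRET substrate | compound dosing = 10 µM single point, 0.5% DMSO | timing = 50 min enzyme reaction, room temperature, light-protected | detection = FRET, CFP and YFP emission | control set = no-enzyme low, enzyme-DMSO high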
NadD inh – blocks S. aureus nicotinate mononucleotide adenylyltransferase; purified NadD enzyme, colorimetric absorbance read-out; inhibition, % at 20 µM; 360,000 tested, 0.78% active; AID 602399; in the data active means inhibition above about 26%
GRK2 inh – inhibitors of human GRK2 displacing RNA aptamer; P25098; bead flow cytometry, FAM-aptamer displacement from GRK2; inhibition of aptamer binding, % at 10 µM; 330,000 tested, 0.59% active;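 active means inhibition of aptamer binding above 40%, roughly 3 SD of noise, on plates passing a quality check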;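 further: median bead fluorescence of bound FAM aptamer so fluorescent compounds give negative values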
Target sequence (P25098 whole entry, looked up): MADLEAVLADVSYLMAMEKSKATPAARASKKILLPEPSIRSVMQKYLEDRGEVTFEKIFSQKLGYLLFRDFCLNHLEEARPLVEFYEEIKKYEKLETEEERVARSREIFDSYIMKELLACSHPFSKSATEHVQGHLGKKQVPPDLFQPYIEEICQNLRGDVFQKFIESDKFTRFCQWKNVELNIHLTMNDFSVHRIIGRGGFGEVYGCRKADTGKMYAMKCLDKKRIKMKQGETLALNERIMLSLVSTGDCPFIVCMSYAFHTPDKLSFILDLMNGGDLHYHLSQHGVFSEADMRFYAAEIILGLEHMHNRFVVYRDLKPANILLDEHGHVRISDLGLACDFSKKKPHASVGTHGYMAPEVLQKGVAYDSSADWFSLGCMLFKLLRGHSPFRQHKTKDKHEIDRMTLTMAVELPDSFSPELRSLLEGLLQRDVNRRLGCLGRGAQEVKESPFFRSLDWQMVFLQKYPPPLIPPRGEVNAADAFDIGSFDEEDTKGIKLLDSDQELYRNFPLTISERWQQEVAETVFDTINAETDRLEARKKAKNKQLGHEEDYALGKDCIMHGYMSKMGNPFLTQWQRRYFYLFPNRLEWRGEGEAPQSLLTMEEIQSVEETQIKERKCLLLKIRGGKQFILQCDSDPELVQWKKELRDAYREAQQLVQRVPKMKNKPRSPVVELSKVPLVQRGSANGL
B2AR ag – human beta-2 adrenergic receptor agonism by FAP. 340,000 tested, 0.43% active. Am2.2-beta2AR cells, FAP receptor internalization, flow cytometry. AID 504454. P07550. response, % (concentration not given with the values);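 active means response above a set limit, near 3 SD of response in nonfluorescent compounds, cut at about 42% in these data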
NadD conf – NadD (S. aureus) inhibition, single concentration confirmation; shares compounds with NadD inh; 2,000 tested, 13% active; inhibition, % at 20 µM; purified S. aureus NadD, colorimetric enzyme assay; in the data active means inhibition mostly above about 42%, no sharp cut-off; inactive means mostly below about 42%
Starred values were filed as active, the others as inactive; nt = no result given.

SMILES | ABHD5 PLIN5 PPI | SENP1 inh | NadD inh | GRK2 inh | B2AR ag | NadD conf
O=C(CCc1nc2sc3c(c2c(=O)[nH]1)CCCC3)NCCOc1ccccc1 | 1 | -31 | 8 | 0 | 2 | nt
COc1ccccc1-n1c(=O)c(C#N)c(-c2ccc([N+](=O)[O-])cc2)c2cc(C(=O)c3ccccc3O)cnc21 | 1 | -9 | 38* | 0 | 7 | 12
COc1ccc(CCNC(=O)COC(=O)CSc2ccc([N+](=O)[O-])cc2)cc1OC | -4 | 5 | -4 | 1 | -4 | nt
COc1ccccc1NCCC(=O)O | 3 | 0 | -3 | 2 | 4 | nt
COc1cc(/C=C/c2ccc3c(Br)cc(Br)c(O)c3n2)ccc1O | -7 | -23 | 61* | 2 | -10 | 47
COc1ccc(S(=O)(=O)Nc2c(O)ccc3ccccc23)cc1OC | -11 | 0 | -2 | 0 | -11 | nt
O=C(Nc1ccccc1C(F)(F)F)NC1(C(=O)N2CCOCC2)CCCCC1 | 10 | -66 | 31* | nt | 11 | 46
S=c1[nH]nc(-c2cc(-c3ccsc3)n[nH]2)n1-c1cccc2ccccc12 | -9 | -4 | 32* | 4 | -6 | 32
O=C(COC(=O)c1ccccc1OCc1ccccc1Cl)NCC1CCCO1 (stereo not drawn) | -4 | 1 | 0 | 0 | -1 | nt
O=C(O)CN1C(=O)/C(=C\c2ccccc2OCc2ccc(Cl)cc2Cl)SC1=S | -11 | 1 | 12 | 0 | 0 | nt
Cc1ccc2nc(N(CCCN(C)C)C(=O)CN3C(=O)c4ccccc4C3=O)sc2c1 | 13 | 0 | -5 | 0 | -3 | nt
COc1ccc(C2CC(c3ccccc3)=NN2C(=O)CN2N=NC3C(=O)N(c4cccc(F)c4)C(=O)C32)cc1 (stereo not drawn) | 0 | -15 | 40* | 0 | -7 | 8
Cc1cccc(NCc2ccc(O)c3ncccc23)c1 | -10 | 0 | 37* | 2 | 9 | 27
O=C(CSc1nnc2scc(-c3ccccc3)n12)Nc1nsc(-c2ccc(Cl)cc2)n1 | 1 | -1 | 41* | 0 | 3 | 10
Cc1ccc(CN2CCN(Cc3cnc(C)s3)CC2CCO)o1 (stereo not drawn) | -1 | -4 | -2 | 0 | 4 | nt
CCOC(=O)C1=C(C)N=c2s/c(=C\c3ccc(OC(C)=O)c(OCC)c3)c(=O)n2C1/C=C/c1ccccc1 (stereo not drawn) | -22 | -7 | 54* | 1 | -150 | 4
CCN(CC)c1ccc(/C=N/NC(=O)c2ccco2)c(O)c1 | -2 | -33 | 1 | 10 | 40 | nt
O=C(NC1CC1)C1CCN(S(=O)(=O)c2cc([N+](=O)[O-])ccc2Cl)CC1 | -5 | 1 | 52* | 2 | -2 | 29
CC1(C)N=C(SCC(=O)Nc2ccc(Cl)cc2)C(c2ccccc2)=N1 | -13 | 2 | -7 | 0 | -5 | nt
CCCNC(=O)N1C[C@H](O)COC[C@@H]2O[C@@H](CC(=O)NCCCN3CCOCC3)CC[C@H]21 | -2 | 4 | nt | nt | nt | nt
Cc1ccc(C)c(NC(=S)NNC(=O)c2csc3c2CCC(C)C3)c1 (stereo not drawn) | -9 | 3 | 4 | 1 | -16 | nt
CCOc1ccc(CCN2C(=S)N([C@@H](CC(C)C)CN3CCCC3CN3C(=S)NC[C@@H]3Cc3ccc(O)cc3)C[C@@H]2Cc2ccc(O)cc2)cc1 (stereo partly drawn) | -6 | 1 | 37* | nt | 15 | 43
CN(C)c1ccc(Sc2nnc(NC(=O)Nc3ccc(Cl)cc3Cl)s2)cc1 | -3 | 0 | 39* | 0 | -4 | 7
CC(C)NC(=O)C1(C)CN(S(C)(=O)=O)CC(=O)N1CCc1ccccc1 (stereo not drawn) | -3 | -5 | nt | nt | nt | nt
CCn1nnnc1NCc1cccn1C | 2 | -1 | 35* | 1 | 4 | 22
SMILES | ABHD5 PLIN5 PPI | SENP1 inh | NadD inh | GRK2 inh | B2AR ag | NadD conf
COc1ccc(NS(=O)(=O)c2ccc3nc(COc4cccc5ccccc45)[nH]c3c2)cc1 | -8 | -11 | 38* | 2 | 11 | 36
Cc1ccc(SCC(=O)Nc2ccccc2N2CCOCC2)cc1 | -7 | 0 | -11 | 3 | -8 | nt
C=CCNc1nc(NCc2ccc(NC(C)=O)cc2)c2sc(-c3ccccc3)cc2n1 | 21 | -4 | 31* | nt | nt | 22
COc1ncnc2c1oc1nc(C(C)C)c3c(c12)CC(C)(C)OC3 | 7 | 3 | 5 | 0 | -21 | nt
O=C(c1ccco1)N1CCN(Cc2nnnn2CC2CCCO2)CC1 (stereo not drawn) | 5 | 1 | 2 | 4 | 3 | nt
CSc1ccccc1NC(=O)COc1ccc(Cl)cc1C | -2 | 2 | -1 | 13 | -11 | nt
COc1ccc(S(=O)(=O)CCC(=O)NCCc2cccc(C)c2)cc1 | 6 | -1 | 1 | 0 | 4 | nt
O=C(Nc1ccc(Oc2ccc3c(c2)C(=O)N(c2ccc(O)cc2)C3=O)cc1)c1cccs1 | 1 | 3 | 34* | 0 | -5 | -4
CC(C)N(C(=O)c1ccc(Cc2cn(C)c3ccccc23)nc1)C(C)C | -2 | 0 | -1 | nt | nt | nt
Cc1ccc(C(=O)Nc2cccc([N+](=O)[O-])c2)cc1S(=O)(=O)Nc1ccc(NC(=O)c2ccccc2)cc1 | 11 | 3 | 42* | 1 | 3 | 38*
Cc1c(-c2cccc(Cl)c2)nc2ccccc2c1C(=O)OC/C(O)=C(\C#N)c1nc2ccccc2[nH]1 | -2 | -31 | 70* | 3 | 22 | -1
N#Cc1sc2nc(-c3cccs3)cc(-c3ccc(Cl)cc3)c2c1N | 5 | -29 | 0 | 4 | -5 | nt
COc1ccc(-c2ccc(-c3nc4c(c(=O)[nH]c(=O)n4Cc4ccccc4)n3C)o2)c([N+](=O)[O-])c1 | 2 | -43 | 52* | 0 | -13 | 9
CCN(CC)CCOC(=O)C1(c2ccc(OC)c(OC)c2)CCCC1 | -1 | 3 | -6 | 0 | 7 | nt
O=C(N/N=C/c1c[nH]c2ccccc12)c1cc(-c2ccc(-c3ccccc3)cc2)n[nH]1 | -2 | -4 | 50* | 6 | 6 | 47*
O=[N+]([O-])c1ccc(NN=C(C2CC2)C2CC2)c([N+](=O)[O-])c1 | 2 | 3 | 0 | nt | nt | nt
CC(=O)Nc1ccc(-c2ccnc3c2CC(C)(C(=O)NCCc2ccccc2)O3)cc1 (stereo not drawn) | -10 | 3 | -6 | nt | nt | nt
Nc1cc(S(=O)(=O)N2CCOCC2)ccc1Oc1cccc(Br)c1 | -3 | 0 | -4 | nt | 9 | nt
Cc1cc(O)c(-c2n[nH]c3c2C(c2cccc(O)c2)N(Cc2cccnc2)C3=O)cc1Cl (stereo not drawn) | 0 | 3 | 46* | 0 | nt | 46
